Assays:
Rattus norvegicus [1] = assay: Antiallergic activity in the rat PCA test following iv administration relative to M&B 22,948, the dose of which was 0.1 mg/kg for 100% inhibition; format: functional
Rattus norvegicus [2] = species: Rattus norvegicus; assay: Biological activity; format: functional
[3] = Association constant at 25 degree C in aqueous media; format: ADME
Method in brief: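 Spectroscopic method in aqueous buffer at 25 °C. Values are thermodynamic pKa's corrected for the ionic strength of the buffer solutions.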

[4] = The function log (MrI) where M, is the molecular weight of the test compound and I is its activity relative to the reference compound 1, expresses the biological activity in molar terms; format: functional
Method in brief: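 Relative activity I from iv rat PCA 100%-inhibition comparison with M&B 22,948, converted to molar terms as log(Mr·I) using the compound's molecular weight.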

Rattus norvegicus [5] = assay: Inhibitory dose in the rat PCA test following iv administration; format: functional; conditions: read-out: ID50 (the source's name)
Rattus norvegicus [6] = assay: Inhibitory dose in the rat PCA test following oral administration; format: functional; conditions: read-out: ID50 (the source's name)

Row | SMILES | Relative activity (Rattus norvegicus [1]) | Log [MrI] (Rattus norvegicus [2]) | other results
1 | COc1cc(OC)c(O)c(C(=O)Nc2nn[nH]n2)c1 | 0.5 | 2.122 | 
2 | CC(=O)c1cc(F)cc(C(=O)Nc2nnn[nH]2)c1O | 0.5 | 2.123 | pKa ([3]; aqueous media, read-out: pKa): 4.2; pKa ([3]; buffer): 7.1
3 | COc1cc([N+](=O)[O-])cc(C(=O)Nc2nn[nH]n2)c1O | 1 | 2.447 | 
4 | CCc1cc(C(=O)Nc2nn[nH]n2)c(O)c(/C(C)=N/OC)c1 | 3.5 | 3.025 | 
5 | COc1ccc(O)c(C(=O)Nc2nn[nH]n2)c1 | 0.2 | 1.672 | 
6 | CC(=O)c1cc(CC(C)C)cc(C(=O)Nc2nn[nH]n2)c1O | 0.2 | 1.783 | 
7 | CC(=O)c1cc(C(C)(C)C)cc(C(=O)Nc2nn[nH]n2)c1O | 0.4 | 2.084 | 
8 | CC(=O)c1cccc(NC(=O)c2nn[nH]n2)c1O | 20 | 3.694 | 
9 | O=C(Nc1nn[nH]n1)c1ccccc1O | 0.1 | 1.312 | 
10 | CC(=O)c1cc([N+](=O)[O-])cc(NC(=O)c2nn[nH]n2)c1O | 5 | 3.164 | 
11 | CC(=O)c1cc([N+](=O)[O-])cc(C(=O)Nc2nn[nH]n2)c1O | 1 | 2.465 | 
12 | CCc1cc(OC)c(O)c(C(=O)Nc2nn[nH]n2)c1 | 1 | 2.42 | 
13 | O=C(Nc1nn[nH]n1)c1cc(F)ccc1O | 0.1 | 1.348 | 
14 | CC(=O)c1cc(S(C)(=O)=O)cc(NC(=O)c2nn[nH]n2)c1O | 2 | 2.813 | 
15 | Cc1cc(NC(=O)c2nn[nH]n2)c(O)c(C(=O)O)c1 | 0.2 |  | Log MrI [4]: 1.72
16 | CCc1cc(NC(=O)c2nn[nH]n2)c(O)c(OC)c1 | 10 | 3.42 | 
17 | CC(=O)c1cccc(C(=O)Nc2nn[nH]n2)c1O | 1 | 2.393 | 
18 | COc1cc(C(C)=O)c(O)c(C(=O)Nc2nn[nH]n2)c1 | 2 | 2.743 | 
19 | CCC(=O)c1cc(C)cc(NC(=O)c2nn[nH]n2)c1O | 5 | 3.139 | 
20 | Cc1cc(NC(=O)c2nn[nH]n2)c(O)c(C(=O)C(C)C)c1 | 5 | 3.16 | 
21 | CC(=O)c1cc(C)cc(NC(=O)c2nn[nH]n2)c1O | 10 | 3.417 | 
22 | COc1cc(NC(=O)c2nn[nH]n2)c(O)c(C(C)=O)c1 | 10 | 3.443 | 
23 | CSc1ccc(O)c(C(=O)Nc2nn[nH]n2)c1 | 0.2 | 1.701 | 
24 | COC(=O)c1cc(C)cc(NC(=O)c2nn[nH]n2)c1O | 2 |  | Log MrI [4]: 2.74
25 | COc1cc(C#N)cc(C(=O)Nc2nn[nH]n2)c1O | 2 | 2.716 | 
26 | O=C(Nc1nn[nH]n1)c1cc([N+](=O)[O-])ccc1O | 0.5 |  | Log MrI [4]: 2.1
27 | CCC(=O)c1cc(C)cc(C(=O)Nc2nn[nH]n2)c1O | 2 | 2.741 | 

Row | SMILES | Relative activity (Rattus norvegicus [1]) | Log [MrI] (Rattus norvegicus [2]) | other results
28 | CC(=O)c1cc(C)cc(C(=O)Nc2nn[nH]n2)c1O | 1 | 2.417 | 
29 | CC(C)(C)c1ccc(O)c(C(=O)Nc2nn[nH]n2)c1 | 0.01 | 0.417 | 
30 | Cc1cc(NC(=O)c2nn[nH]n2)c(O)c(C(=O)N(C)C)c1 | 1 | 2.463 | 
31 | COc1cc(C)cc(NC(=O)c2nn[nH]n2)c1O | 2.5 | 2.794 | 
32 | C/C(=N\O)c1cc(C)cc(NC(=O)c2nn[nH]n2)c1O | 35 | 3.985 | 
33 | CN(C)S(=O)(=O)c1ccc(O)c(NC(=O)c2nn[nH]n2)c1 | 0.25 | 1.892 | 
34 | COc1cc(C)cc(C(=O)Nc2nn[nH]n2)c1O | 0.5 | 2.095 | 
35 | CCCc1cc(NC(=O)c2nn[nH]n2)c(O)c(C(C)=O)c1 | 10 | 3.461 | 
36 | CC(=O)c1cc(Br)cc(NC(=O)c2nn[nH]n2)c1O | 2 | 2.814 | 
37 | CCCC(=O)c1cc(C)cc(NC(=O)c2nn[nH]n2)c1O | 4 | 3.063 | 
38 | CC(=O)c1cc(Cl)cc(NC(=O)c2nn[nH]n2)c1O | 7 | 3.295 | 
39 | CCOC(=O)c1cc(C)cc(NC(=O)c2nn[nH]n2)c1O | 10 |  | Log MrI [4]: 3.46
40 | CC(=O)Nc1cc(C(C)=O)c(O)c(C(=O)Nc2nn[nH]n2)c1 | 0.2 | 1.784 | 
41 | O=C(Nc1nn[nH]n1)c1cc(O)ccc1O | 0.1 |  | Log MrI [4]: 1.34
42 | CCc1cc(C(=O)Nc2nn[nH]n2)c(O)c(/C(C)=N/O)c1 | 10 | 3.462 | 
43 | O=C(Nc1nn[nH]n1)c1cc(-c2ccccc2)ccc1O | 0.01 | 0.449 | 
44 | N#Cc1ccc(O)c(C(=O)Nc2nn[nH]n2)c1 | 0.5 | 2.061 | 
45 | Cc1cc(NC(=O)c2nn[nH]n2)c(O)c(-c2nn[nH]n2)c1 | 1 | 2.455 | 
46 | CCC(=O)c1cc(CC)cc(NC(=O)c2nn[nH]n2)c1O | 5 | 3.16 | 
47 | CO/N=C(\C)c1cc(C)cc(NC(=O)c2nn[nH]n2)c1O | 10 | 3.463 | 
48 | CC(=O)c1cc(S(N)(=O)=O)cc(C(=O)Nc2nn[nH]n2)c1O | 0.2 | 1.814 | 
49 | CCC(=O)c1cc(CC)cc(C(=O)Nc2nn[nH]n2)c1O | 0.75 | 2.34 | 
50 | CC(=O)c1cc(C#N)cc(NC(=O)c2nn[nH]n2)c1O | 10 | 3.435 | 
51 | CCCc1cc(C(C)=O)c(O)c(C(=O)Nc2nn[nH]n2)c1 | 2 | 2.762 | 
52 | CC(=O)Nc1ccc(O)c(C(=O)Nc2nn[nH]n2)c1 | 0.01 | 0.418 | 
53 | COc1cccc(C(=O)Nc2nn[nH]n2)c1O | 1 | 2.371 | 
54 | O=C(Nc1nn[nH]n1)c1cc(Cl)ccc1O | 0.1 | 1.38 | 

Row | SMILES | Relative activity (Rattus norvegicus [1]) | Log [MrI] (Rattus norvegicus [2]) | other results
55 | CC(=O)c1cc(Cl)cc(C(=O)Nc2nn[nH]n2)c1O | 0.05 | 1.149 | 
56 | CC(=O)c1cc(NC(=O)c2nn[nH]n2)c(O)c(C(C)=O)c1 | 0.5 | 2.16 | 
57 | Cc1cc(NC(=O)c2nn[nH]n2)c(O)c(C(=O)C(F)(F)F)c1 | 0.2 | 1.8 | 
58 | CN(C)S(=O)(=O)c1ccc(O)c(C(=O)Nc2nn[nH]n2)c1 | 0.05 | 1.193 | 
59 | CC(=O)c1cc(F)cc(NC(=O)c2nnn[nH]2)c1O [EFLUMAST] | 20 | 3.724 | ED50 (Rattus norvegicus [5]): 0.004 mg/kg; ED50 (Rattus norvegicus [6]): 0.16 mg/kg
60 | CC(=O)c1cc(Br)cc(C(=O)Nc2nn[nH]n2)c1O | 0.05 | 1.212 | 
61 | Cc1cc(NC(=O)c2nn[nH]n2)c(O)c(C(=O)C2CC2)c1 | 5 | 3.157 | 
62 | Cc1cc(NC(=O)c2nn[nH]n2)c(O)c(C(=O)Cc2ccccc2)c1 | 0.1 | 3.528 | 
63 | COc1cccc(NC(=O)c2nn[nH]n2)c1O | 5 | 3.07 | 
64 | COc1cc(Br)cc(NC(=O)c2nn[nH]n2)c1O | 2 | 2.798 | 
65 | O=C(Nc1nn[nH]n1)c1cc(Br)ccc1O | 0.02 | 0.756 | 
66 | CCc1cc(NC(=O)c2nn[nH]n2)c(O)c(C(C)=O)c1 | 20 | 3.74 | 
67 | CC(=O)Nc1cc(NC(=O)c2nn[nH]n2)c(O)c(C(C)=O)c1 | 0.5 |  | Log MrI [4]: 2.19
68 | COc1cc(C(C)(C)C)cc(C(=O)Nc2nn[nH]n2)c1O | 0.1 | 1.464 | 
69 | CCc1cc(C(C)=O)c(O)c(C(=O)Nc2nn[nH]n2)c1 | 1 | 2.439 | 
70 | COc1cc(NC(C)=O)cc(C(=O)Nc2nn[nH]n2)c1O | 0.02 | 0.766 | 
71 | Cc1cc(NC(=O)c2nn[nH]n2)c(O)c(C(N)=O)c1 | 5 | 3.118 | 
72 | O=C(Nc1nn[nH]n1)c1cc(C(F)(F)F)ccc1O | 0.02 | 0.737 | 
73 | CC(=O)c1ccc(O)c(C(=O)Nc2nn[nH]n2)c1 | 0.02 | 0.694 | 
74 | Cc1ccc(O)c(C(=O)Nc2nn[nH]n2)c1 | 0.1 | 1.34 | 
75 | O=C(Nc1ccccc1O)c1nn[nH]n1 | 1 | 2.31 | 
76 | CS(=O)(=O)c1ccc(O)c(C(=O)Nc2nn[nH]n2)c1 | 0.04 | 1.053 | 
77 | COc1cc(Br)cc(C(=O)Nc2nn[nH]n2)c1O | 0.2 | 1.798 | 
78 | CC(=O)c1cc(C(C)(C)C)cc(NC(=O)c2nn[nH]n2)c1O | 0.5 | 2.17 | 
79 | CCC(=O)c1cc(C#N)cc(NC(=O)c2nn[nH]n2)c1O | 5 | 3.156 | 

— ChEMBL document CHEMBL1123158, “Synthesis and quantitative structure-activity relationships of antiallergic 2-hydroxy-N-1H-tetrazol-5-ylbenzamides and N-(2-hydroxyphenyl)-1H-tetrazole-5-carboxamides” (J Med Chem, 1986)
